From ChEMBL document CHEMBL1131231, “New azole antifungals. 2. Synthesis and antifungal activity of heterocyclecarboxamide derivatives of 3-amino-2-aryl-1-azolyl-2-butanol” (1998) come the findings set out here.

By MIC is commonly meant the least concentration at which growth counts as inhibited. Lower therefore signals inhibition by little substance.

Common to all, as to assay type: functional
The nature of assay [1]: The compound was tested in vitro for antifungal activity against 6 filamentous fungi. In a few lines:
(§1)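 Agar dilution on Kimmig's agar with 0.5% glycerol; ATCC or clinical isolates, inocula at 10⁵ cfu/mL. Drugs from 800 μg/mL stock in 50% ethanol, 2-fold serial dilutions 80 to 0.03 μg/mL in plates. Incubated 25 °C, 48 h for yeasts, 120 h for filamentous fungi. Value is geometric mean of MICs (μg/mL); >80 taken as 160, ≤0.03 as 0.03.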

Assay [2] in a line: The compound was tested in vitro for antifungal activity against 10 yeasts. In outline:
as §1

Assay [3] has as its system Candida albicans. The experiment in a line: In vivo antifungal activity against murine candidosis model after peroral administration with 0.5 mg/kg at various time intervals. (percent protection for 100% mortality with untreated group). Conditions: route oral. In a few lines:
(§2)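 Male mice, groups of 10, infected iv with 0.2 mL Candida albicans at (2–8) × 10⁷ cfu/mL. Oral suspension in 1% Tween + 0.2% carboxymethylcellulose in water, given 1, 4 and 24 h post-infection; vehicle controls and a fluconazole group at the same dose. Survival scored on days 1, 2, 3, 5, 7, 9, reported as % surviving on the day untreated, or fluconazole-treated, mortality reached 100%.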

In assay [4] the test system is Candida albicans. Kind of assay: In vivo antifungal activity against murine candidosis model after peroral administration with 0.5 mg/kg at various time intervals. (percent protection for 100% mortality with fluconazole-treated group.). Conditions: route oral. In a few lines: as §2

SMILES strings stand for the structures. Converted amounts (≈) assume the structure as drawn.

For the molecule `C[C@@H](NC(=O)c1ccc(C(F)(F)F)cc1)[C@](O)(Cn1cncn1)c1ccc(F)cc1F`, the MIC in assay [1] is 22 µg/mL (≈ 50 µM); in assay [2], 4.6 µg/mL (≈ 10.4 µM). In addition, the Protection in the assay with Candida albicans [3] and with Candida albicans [4] was 100% each time.
For the molecule `C[C@@H](NC(=O)c1ccn(-c2ccc(Cl)cc2)c1)[C@](O)(Cn1cncn1)c1ccc(F)cc1F`, the MIC in assay [1] was 17 µg/mL (≈ 36 µM); in assay [2] it was 1.2 µg/mL (≈ 2.54 µM). Further, the Protection in the assay with Candida albicans [3] and in the assay on Candida albicans [4] was 0% each time.
Regarding `Cc1cc(-c2ccc(C#N)cc2)sc1C(=O)N[C@H](C)[C@](O)(Cn1cncn1)c1ccc(F)cc1F`, the MIC in assay [1] was 8.9 µg/mL (≈ 18 µM); in assay [2], 0.7 µg/mL (≈ 1.42 µM). For the same molecule, the Protection is 100% with Candida albicans [3] and 70% with Candida albicans [4].
With `C[C@@H](NC(=O)c1sc(-c2ccc(Cl)cc2)cc1N)[C@](O)(Cn1cncn1)c1ccc(F)cc1F`, the MIC in assay [1] was 22 µg/mL (≈ 43.7 µM); in assay [2], 0.6 µg/mL (≈ 1.19 µM). Also, the Protection with Candida albicans [3] and in the assay on Candida albicans [4] was 0% each time.
`Cc1nc(COc2ccc(Cl)cc2)sc1C(=O)N[C@H](C)[C@](O)(Cn1cncn1)c1ccc(F)cc1F`: the MIC came out at 2.9 µg/mL (≈ 5.43 µM) in assay [1] and 0.6 µg/mL (≈ 1.12 µM) in assay [2]. In addition, the Protection was found to be 30% in the assay with Candida albicans [3] and 0% in the assay with Candida albicans [4].
On to `C[C@@H](NC(=O)c1nsc(-c2ccc(Cl)cc2)n1)[C@](O)(Cn1cncn1)c1ccc(F)cc1F`, for which the MIC in assay [1] was more than 80 µg/mL; in assay [2] it was 1.4 µg/mL (≈ 2.85 µM). For the same molecule, the Protection stood at 80% in the assay with Candida albicans [3] and 10% with Candida albicans [4].
With `Cc1oc(-c2ccc(Cl)cc2)cc1C(=O)N[C@H](C)[C@](O)(Cn1cncn1)c1ccc(F)cc1F`, the MIC amounted to 10 µg/mL (≈ 20.5 µM) in assay [1] and 0.9 µg/mL (≈ 1.85 µM) in assay [2]. Also, the figures for the Protection in the assay with Candida albicans [3] and in the assay on Candida albicans [4] were 100% and 0%, respectively.
The corresponding values for `CC(=O)ONC(=N)c1ccc(-c2nc(C)c(C(=O)N[C@H](C)[C@](O)(Cn3cncn3)c3ccc(F)cc3F)s2)cc1` are 45 µg/mL (≈ 79 µM), 14 µg/mL (≈ 24.6 µM), 70% and 0%.
Turning to `Cc1nc(-c2ccc(C(=N)NO)cc2)sc1C(=O)N[C@H](C)[C@](O)(Cn1cncn1)c1ccc(F)cc1F`, the values for the MIC in assay [1] and in assay [2] were 80 µg/mL (≈ 152 µM) and 12 µg/mL (≈ 22.7 µM), respectively. Further, the Protection with Candida albicans [3] and in the assay on Candida albicans [4] was 0% each time.
Regarding `Cc1c(C(=O)N[C@H](C)[C@](O)(Cn2cncn2)c2ccc(F)cc2F)cnn1C`, the MIC in assay [1] and in assay [2] was more than 80 µg/mL throughout.
Take `C[C@@H](NC(=O)c1sc(-c2ccc(C3N=NN=N3)cc2)nc1C(F)(F)F)[C@](O)(Cn1cncn1)c1ccc(F)cc1F`: the MIC was more than 80 µg/mL in assay [1] and 75 µg/mL (≈ 127 µM) in assay [2]. The Protection in the assay on Candida albicans [3] was 30%; in the assay on Candida albicans [4], 0%.
`C[C@@H](NC(=O)c1cnc(-c2ccc(Cl)cc2)s1)[C@](O)(Cn1cncn1)c1ccc(F)cc1F`: the MIC came out at 6.3 µg/mL (≈ 12.9 µM) in assay [1] and 0.7 µg/mL (≈ 1.43 µM) in assay [2]. In addition, the Protection with Candida albicans [3] and in the assay on Candida albicans [4] was 100% throughout.
Take `Cc1nc(-c2ccc(OCC(F)(F)C(F)F)cc2)sc1C(=O)N[C@H](C)[C@](O)(Cn1cncn1)c1ccc(F)cc1F`: the MIC turned out to be 2.2 µg/mL (≈ 3.67 µM) in assay [1] and 1.3 µg/mL (≈ 2.17 µM) in assay [2]. For the same molecule, the Protection in the assay on Candida albicans [3] amounted to 100%; with Candida albicans [4] it was 0%.
`C[C@@H](NC(=O)c1csc(-c2ccc(Cl)cc2)n1)[C@](O)(Cn1cncn1)c1ccc(F)cc1F`: the MIC is more than 80 µg/mL in assay [1] and 4.5 µg/mL (≈ 9.18 µM) in assay [2]. Besides, the Protection in the assay with Candida albicans [3] and in the assay on Candida albicans [4] was 0% each time.
In the case of `Cc1nc(Oc2ccc(Cl)cc2)sc1C(=O)N[C@H](C)[C@](O)(Cn1cncn1)c1ccc(F)cc1F`, the MIC in assay [1] came out at 4 µg/mL (≈ 7.69 µM); in assay [2], 1.5 µg/mL (≈ 2.88 µM). The Protection with Candida albicans [3] is on record as 10%; with Candida albicans [4], 0%.
In the same order, the values of `Cc1nc(-c2ccc(Br)cc2)sc1C(=O)N[C@H](C)[C@](O)(Cn1cncn1)c1ccc(F)cc1F` are 1.8 µg/mL (≈ 3.28 µM), 0.6 µg/mL (≈ 1.09 µM), 100% and 90%.
The corresponding values for `C[C@@H](NC(=O)c1ccc(-c2ccc(C#N)cc2)s1)[C@](O)(Cn1cncn1)c1ccc(F)cc1F` are more than 80 µg/mL, 0.8 µg/mL (≈ 1.67 µM), 100% and 100%.
The corresponding values for `Cc1nc(-c2ccc(Cl)cc2)oc1C(=O)N[C@H](C)[C@](O)(Cn1cncn1)c1ccc(F)cc1F` are 40 µg/mL (≈ 82 µM), 3.7 µg/mL (≈ 7.58 µM), 40% and 0%.
With `Cc1nc(-c2ccc(Cl)cc2)sc1C(=O)N[C@H](C)[C@](O)(Cn1cncn1)c1ccc(F)cc1F`, the MIC in assay [1] turned out to be 1.2 µg/mL (≈ 2.38 µM); in assay [2] it was 0.8 µg/mL (≈ 1.59 µM). The Protection in the assay with Candida albicans [3] and with Candida albicans [4] was 100% in each case.
`C[C@@H](NC(=O)c1ccc(Cl)cc1)[C@](O)(Cn1cncn1)c1ccc(F)cc1F`: the MIC in assay [1] amounted to 11 µg/mL (≈ 27 µM); in assay [2], 3.9 µg/mL (≈ 9.59 µM). The Protection in the assay with Candida albicans [3] and in the assay on Candida albicans [4] was 0% throughout.
Regarding `C[C@@H](NC(=O)c1sc(-c2ccc(Cl)cc2)nc1C(F)(F)F)[C@](O)(Cn1cncn1)c1ccc(F)cc1F`, the results for the MIC in assay [1] and in assay [2] were 8.9 µg/mL (≈ 16 µM) and 2 µg/mL (≈ 3.58 µM), respectively. Also, the Protection in the assay on Candida albicans [3] is on record as 100%; in the assay on Candida albicans [4], less than 70%.
In the same order, the values of `C[C@@H](NC(=O)c1ccc(-c2cc(C(F)(F)F)nn2C)s1)[C@](O)(Cn1cncn1)c1ccc(F)cc1F` are 28 µg/mL (≈ 53.2 µM), 2.3 µg/mL (≈ 4.37 µM), 10% and 0%.
In the same order, the values of `C[C@@H](NC(=O)c1scc(S(=O)(=O)c2ccc(Cl)cc2)c1N)[C@](O)(Cn1cncn1)c1ccc(F)cc1F` are 10 µg/mL (≈ 17.6 µM), 1 µg/mL (≈ 1.76 µM), 20% and 0%.
The corresponding values for `C[C@@H](NC(=O)c1sc(-c2ccc(C#N)cc2)nc1C(F)(F)F)[C@](O)(Cn1cncn1)c1ccc(F)cc1F` are 28 µg/mL (≈ 51 µM), 2.9 µg/mL (≈ 5.29 µM), 100% and less than 50%.
In the case of `Cc1nc(-c2ccc(C(N)=O)cc2)sc1C(=O)N[C@H](C)[C@](O)(Cn1cncn1)c1ccc(F)cc1F`, the MIC was more than 80 µg/mL in assay [1] and 20 µg/mL (≈ 39 µM) in assay [2]. The Protection in the assay on Candida albicans [3] and with Candida albicans [4] was 0% throughout.
`Cc1nc(-c2ccc(Cl)cc2)n(C)c1C(=O)N[C@H](C)[C@](O)(Cn1cncn1)c1ccc(F)cc1F`: the MIC in assay [1] stood at 18 µg/mL (≈ 35.9 µM); in assay [2] it was 2.6 µg/mL (≈ 5.19 µM). In addition, the Protection in the assay with Candida albicans [3] is listed as 100%; in the assay with Candida albicans [4], 0%.
On to `Cc1nc(-c2ccc(C(C)(C)C)cc2)sc1C(=O)N[C@H](C)[C@](O)(Cn1cncn1)c1ccc(F)cc1F`, for which the values for the MIC in assay [1] and in assay [2] were 8.9 µg/mL (≈ 16.9 µM) and 2.1 µg/mL (≈ 4 µM), respectively. Also, the Protection in the assay on Candida albicans [3] and in the assay with Candida albicans [4] was 0% in each case.
With `C[C@@H](NC(=O)c1ccc(-c2ccc(Cl)cc2)cc1)[C@](O)(Cn1cncn1)c1ccc(F)cc1F`, the minimal inhibitory concentration (MIC) in assay [1] was 18 µg/mL (≈ 37.3 µM); in assay [2] it was 0.3 µg/mL (≈ 0.621 µM). In addition, the Protection with Candida albicans [3] and in the assay on Candida albicans [4] was 100% in each case.
Turning to `Cc1cc(-c2ccc(Cl)cc2)sc1C(=O)N[C@H](C)[C@](O)(Cn1cncn1)c1ccc(F)cc1F`, the MIC stood at 0.7 µg/mL (≈ 1.39 µM) in assay [1] and 0.3 µg/mL (≈ 0.596 µM) in assay [2]. Also, the values for the Protection in the assay with Candida albicans [3] and in the assay with Candida albicans [4] were 100% and 20%, respectively.
The corresponding values for `Cc1nc(C)c(C(=O)N[C@H](C)[C@](O)(Cn2cncn2)c2ccc(F)cc2F)s1` are more than 80 µg/mL, 19 µg/mL (≈ 46.6 µM), 0% and 0%.
Regarding `C[C@@H](NC(=O)c1noc(-c2ccc(Cl)cc2)n1)[C@](O)(Cn1cncn1)c1ccc(F)cc1F`, the MIC in assay [1] was 32 µg/mL (≈ 67.4 µM); in assay [2] it was 2.1 µg/mL (≈ 4.42 µM). The figures for the Protection in the assay on Candida albicans [3] and in the assay with Candida albicans [4] were 100% and 10%, respectively.
The corresponding values for `Cc1nc(-c2ccc(C#N)cc2)sc1C(=O)N[C@H](C)[C@](O)(Cn1cncn1)c1ccccc1F` are 5 µg/mL (≈ 10.5 µM), 1.5 µg/mL (≈ 3.15 µM), 100% and 60%.
`Cc1nc(-c2ccc(C#N)cc2)sc1C(=O)N(C)[C@H](C)[C@](O)(Cn1cncn1)c1ccc(F)cc1F`: the MIC turned out to be 4.5 µg/mL (≈ 8.85 µM) in assay [1] and 0.8 µg/mL (≈ 1.57 µM) in assay [2]. The Protection in the assay with Candida albicans [3] and in the assay with Candida albicans [4] was 100% throughout.
Regarding `Cc1sc(-c2ccc(Cl)cc2)nc1C(=O)N[C@H](C)[C@](O)(Cn1cncn1)c1ccc(F)cc1F`, the MIC in assay [1] and in assay [2] was more than 80 µg/mL in each case.
Turning to `Cc1nc(Br)sc1C(=O)N[C@H](C)[C@](O)(Cn1cncn1)c1ccc(F)cc1F`, the MIC worked out at 32 µg/mL (≈ 67.8 µM) in assay [1] and 4.6 µg/mL (≈ 9.74 µM) in assay [2].
In the same order, the values of `C[C@@H](NC(=O)c1cnn(-c2ccc(C(F)(F)F)cc2)c1N)[C@](O)(Cn1cncn1)c1ccc(F)cc1F` are 28 µg/mL (≈ 53.7 µM) and 3.3 µg/mL (≈ 6.33 µM).
Take `C[C@@H](n1cnc2cc(-c3ccc(-n4ncnn4)cc3)sc2c1=O)[C@](O)(Cn1cncn1)c1ccc(F)cc1F`: the MIC in assay [1] was more than 80 µg/mL; in assay [2] it was 1.9 µg/mL (≈ 3.47 µM).
In the same order, the values of `CCCS(=O)(=O)c1csc(C(=O)N[C@H](C)[C@](O)(Cn2cncn2)c2ccc(F)cc2F)c1N` are 23 µg/mL (≈ 46 µM) and 4.4 µg/mL (≈ 8.81 µM).
